Reference: ChEMBL document CHEMBL4334469, “Integrated Synthetic, Biophysical, and Computational Investigations of Covalent Inhibitors of Prolyl Oligopeptidase and Fibroblast Activation Protein α” (J Med Chem, 2019)
The source made the active and inactive calls. The calls are words filed in the database; no cut-off is given here. Peptide text beside a SMILES is read from it. * marks the point of attachment. Cbz = O=C(OCc1ccccc1)*

Key:
Prolyl endopeptidase FAP = biological target: T1, Prolyl endopeptidase FAP (Homo sapiens, UniProt Q12884); assay: Inhibition of FAP (unknown origin)
T1 sequence (Q12884 whole entry): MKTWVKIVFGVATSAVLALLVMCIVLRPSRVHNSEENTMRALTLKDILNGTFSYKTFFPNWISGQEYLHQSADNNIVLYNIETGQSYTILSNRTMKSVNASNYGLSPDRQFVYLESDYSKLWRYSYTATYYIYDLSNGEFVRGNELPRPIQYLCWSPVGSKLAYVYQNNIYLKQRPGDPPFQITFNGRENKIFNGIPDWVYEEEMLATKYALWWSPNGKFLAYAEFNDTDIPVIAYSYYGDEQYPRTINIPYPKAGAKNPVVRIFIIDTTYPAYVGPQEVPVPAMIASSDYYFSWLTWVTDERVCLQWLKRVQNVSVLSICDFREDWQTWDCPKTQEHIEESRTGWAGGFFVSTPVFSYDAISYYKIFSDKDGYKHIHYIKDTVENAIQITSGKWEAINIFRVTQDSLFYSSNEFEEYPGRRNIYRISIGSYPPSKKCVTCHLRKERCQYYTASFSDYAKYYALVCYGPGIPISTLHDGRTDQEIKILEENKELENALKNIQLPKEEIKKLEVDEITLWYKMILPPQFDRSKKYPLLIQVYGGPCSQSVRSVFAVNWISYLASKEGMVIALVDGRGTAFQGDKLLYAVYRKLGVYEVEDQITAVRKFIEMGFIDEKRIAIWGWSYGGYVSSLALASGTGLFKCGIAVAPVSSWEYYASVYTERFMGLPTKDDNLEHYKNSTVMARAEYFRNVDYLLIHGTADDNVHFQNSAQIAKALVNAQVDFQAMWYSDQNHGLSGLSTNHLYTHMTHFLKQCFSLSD

[1] = biological target: Prolyl endopeptidase FAP (Homo sapiens) (UniProt Q12884); assay: Inhibition of human recombinant FAP at 100 uM using fluorogenic DPP substrate1 relative to control
Prolyl endopeptidase = biological target: T2, Prolyl endopeptidase (Homo sapiens, UniProt P48147); assay: (§1) Inhibition of recombinant human POP pre-incubated for 30 mins before addition of ZGP-pNA substrate by absorbance assay
T2 sequence (P48147 whole entry): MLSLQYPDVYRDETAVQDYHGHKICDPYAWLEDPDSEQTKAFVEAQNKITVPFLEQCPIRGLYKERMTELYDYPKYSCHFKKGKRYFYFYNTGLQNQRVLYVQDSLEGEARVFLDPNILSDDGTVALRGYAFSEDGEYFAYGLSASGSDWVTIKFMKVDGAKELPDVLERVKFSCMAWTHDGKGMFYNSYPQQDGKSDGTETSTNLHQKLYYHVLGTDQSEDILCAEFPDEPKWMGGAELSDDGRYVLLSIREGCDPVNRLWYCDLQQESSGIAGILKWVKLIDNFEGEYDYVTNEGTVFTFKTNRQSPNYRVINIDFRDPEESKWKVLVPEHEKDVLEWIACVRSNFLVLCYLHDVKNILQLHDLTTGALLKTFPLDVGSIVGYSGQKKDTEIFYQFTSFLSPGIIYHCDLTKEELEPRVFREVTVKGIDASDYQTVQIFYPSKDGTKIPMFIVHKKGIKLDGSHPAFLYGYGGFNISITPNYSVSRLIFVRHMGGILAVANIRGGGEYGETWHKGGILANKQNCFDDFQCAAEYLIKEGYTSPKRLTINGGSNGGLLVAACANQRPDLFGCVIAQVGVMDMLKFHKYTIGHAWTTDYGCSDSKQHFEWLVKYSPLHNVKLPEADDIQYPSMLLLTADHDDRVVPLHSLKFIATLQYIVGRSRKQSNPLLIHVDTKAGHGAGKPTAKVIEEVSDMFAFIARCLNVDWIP

[2] = Drug metabolism in buffer assessed as formation of [(2R)-1-(2-benzyl-3-oxo-isoindoline-4-carbonyl)pyrrolidin-2-yl]boronic acid after 10 mins by LC-MS analysis
Outline: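 Boronic ester hydrolysis was followed by LC-MS (UHPLC-QTOF, positive ESI). Ester from a 100 mM DMSO stock was diluted 1:10 into buffer in a capped autosampler vial. Aliquots were taken at 5 min intervals and loop-injected in 1:1 water/acetonitrile with 0.1% formic acid. The boronic ester remaining was tracked over time.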

[3] = biological target: T3, Prolyl endopeptidase (Homo sapiens) (UniProt P48147); assay: as §1
T3 sequence (whole entry): T2 sequence (P48147 whole entry)

[4] = biological target: Prolyl endopeptidase FAP (Homo sapiens) (UniProt Q12884); assay: Inhibition of human recombinant FAP at 10 uM using fluorogenic DPP substrate1 relative to control

| Compound | inhibition [1] [%] | further results |
| --- | --- | --- |
| CC(C)[C@H](NC(=O)c1ccncc1)C(=O)N1CCC[C@H]1B(O)O | – | IC50 (Prolyl endopeptidase FAP): > 100 µM |
| O=C[C@@H]1CCCN1C(=O)[C@@H]1CCCN1C(=O)OCc1ccccc1 (Cbz-Pro-Pro-aldehyde) | < 5 | – |
| N#C[C@@H]1C[C@@H](F)CN1C(=O)c1cccc2c1C(=O)N(Cc1ccccc1)C2 | < 5 | Ki (Prolyl endopeptidase): > 100 µM |
| O=C(c1cccc2c1C(=O)N(Cc1ccccc1)C2)N1CC[C@@H](F)C1 | < 5 | – |
| CC1(C)[C@H]2C[C@@H]3OB([C@@H]4CCCN4C(=O)c4cccc5c4C(=O)N(Cc4ccccc4)C5)O[C@]3(C)[C@@H]1C2 | < 5 | Drug metabolism [2]: 90% |
| N#C[C@@H]1CC(F)(F)CN1C(=O)c1cccc2c1C(=O)N(Cc1ccccc1)C2 | < 5 | Ki (Prolyl endopeptidase): 3.3 µM |
| CC1(C)[C@@H]2C[C@@H](O)[C@@](C)(O)[C@H]1C2 | – | inhibition [3]: inactive |
| O=C(c1cccc2c1C(=O)N(Cc1ccccc1)C2)N1CC[C@H](F)C1 | < 5 | – |
| N#C[C@@H]1C[C@H](F)CN1C(=O)c1cccc2c1C(=O)N(Cc1ccccc1)C2 | < 5 | Ki (Prolyl endopeptidase): 0.17 µM |
| O=C[C@@H]1CCCN1C(=O)c1cccc2c1C(=O)N(Cc1ccccc1)C2 | 80 | inhibition [4]: 11% |
| O=C(c1cccc2c1C(=O)N(Cc1ccccc1)C2)N1CCCC1 | < 5 | – |
| N#C[C@@H]1CCCN1C(=O)c1cccc2c1C(=O)N(Cc1ccccc1)C2 | 20 | – |
